Laboratory results as given in ChEMBL document CHEMBL1124724, “Steroidal A ring aryl carboxylic acids: a new class of steroid 5 alpha-reductase inhibitors” (J Med Chem, 1990).

Columns and labels:
[1] = biological target: T1, Steroid 5-alpha-reductase (Rattus norvegicus, UniProt P24008+P31214); assay: Inhibition of Steroid 5-alpha-reductase of rat ventral prostate tissue; format: tissue-based, Prostate gland
T1 sequence (P24008 whole entry): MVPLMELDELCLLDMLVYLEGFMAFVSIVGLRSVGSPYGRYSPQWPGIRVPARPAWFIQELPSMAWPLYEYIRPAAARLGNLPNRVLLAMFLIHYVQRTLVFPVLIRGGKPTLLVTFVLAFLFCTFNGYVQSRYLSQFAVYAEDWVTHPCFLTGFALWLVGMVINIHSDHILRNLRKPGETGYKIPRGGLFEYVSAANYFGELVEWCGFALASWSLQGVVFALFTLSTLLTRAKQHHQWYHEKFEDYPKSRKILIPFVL
T1 sequence (P31214 whole entry): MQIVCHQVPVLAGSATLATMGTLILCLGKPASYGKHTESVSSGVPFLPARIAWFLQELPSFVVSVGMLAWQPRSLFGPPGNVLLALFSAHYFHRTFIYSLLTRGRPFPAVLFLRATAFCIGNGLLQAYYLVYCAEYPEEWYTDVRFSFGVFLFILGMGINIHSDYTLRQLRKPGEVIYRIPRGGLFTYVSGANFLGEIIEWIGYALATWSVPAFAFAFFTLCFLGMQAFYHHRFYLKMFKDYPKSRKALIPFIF
How it was run: (§1)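 Activity is total 5α-reduced products (DHT + ADIOL) by radiolabel after ethyl acetate extraction. Ki,app is given as a range across microsome preparations; >10 000 means under 50% inhibition at highest concentration.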

[2] = Inhibition of Steroid 5-alpha-reductase of benign hyperplastic human prostatic tissue; conditions: read-out: Ki app
How it was run: (§2)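 Ethyl acetate quench with carrier steroids; product is DHT plus ADIOL from radiolabel split. Ki,app is given as a range over several microsome preparations; >10 000 means under 50% inhibition at top concentration.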

[3] = biological target: T1, Steroid 5-alpha-reductase; assay: In vitro inhibition against Steroid 5-alpha-reductase of whole rat ventral prostate tissue expressed as apparent inhibition constant; format: functional, tissue-based, Prostate gland; how it was run: as §1
[4] = biological target: T2, 3-oxo-5-alpha-steroid 4-dehydrogenase 2 (Homo sapiens, UniProt P31213); assay: In vitro inhibition against Steroid 5-alpha-reductase of benign hyperplastic human prostatic tissue expressed as apparent inhibition constant; format: functional; conditions: read-out: Ki app; how it was run: as §2
T2 sequence (P31213 whole entry): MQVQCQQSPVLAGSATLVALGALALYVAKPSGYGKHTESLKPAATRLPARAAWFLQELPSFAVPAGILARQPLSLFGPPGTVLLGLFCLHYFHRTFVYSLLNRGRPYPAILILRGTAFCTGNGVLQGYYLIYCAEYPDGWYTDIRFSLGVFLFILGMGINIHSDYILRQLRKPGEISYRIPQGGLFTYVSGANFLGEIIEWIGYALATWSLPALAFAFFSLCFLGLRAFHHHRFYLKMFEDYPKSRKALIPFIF

CC(C)N(C(=O)[C@H]1CCC2C3C=Cc4cc(C(=O)O)ccc4C3CC[C@@]21C)C(C)C (stereo not given in full)
Ki app [1]: 450 nM
Ki [2]: 30 nM

CC(C)N(C(=O)[C@H]1CC[C@H]2[C@@H]3CCc4c(ccc(C(=O)O)c4Br)[C@H]3CC[C@]12C)C(C)C
Ki app [1]: 1900 nM
Ki [2]: 212 nM

CC(C)N(C(=O)[C@H]1CC[C@H]2[C@@H]3CCc4cc(C(=O)O)c(Cl)cc4[C@H]3CC[C@]12C)C(C)C
Ki app [1]: 200 nM
Ki [2]: 35 nM

CC(C)N(C(=O)[C@H]1CC[C@H]2[C@@H]3CCc4cc(C(=O)O)c(C(=O)O)cc4[C@H]3CC[C@]12C)C(C)C
Ki app [3]: > 10 µM
Ki [4]: 5 µM

CC(C)N(C(=O)[C@H]1CCC2c3ccc4cc(C(=O)O)ccc4c3CC[C@@]21C)C(C)C (stereo not given in full)
Ki app [1]: 350 nM
Ki [2]: 36 nM

CC(C)N(C(=O)[C@H]1CC[C@H]2[C@@H]3CCc4cc(C(=O)O)c(C#N)cc4[C@H]3CC[C@]12C)C(C)C
Ki app [1]: 950 nM
Ki [2]: 65 nM

CC(C)(C)NC(=O)[C@H]1CC[C@H]2[C@@H]3CCc4cc(C(=O)O)ccc4[C@H]3CC[C@]12C
Ki app [1]: 150 nM
Ki [2]: 43 nM

CC(C)N(C(=O)[C@H]1CC[C@H]2[C@@H]3CCc4c(ccc(C(=O)O)c4C#N)[C@H]3CC[C@]12C)C(C)C
Ki app [1]: > 10000 nM
Ki [2]: 200 nM

CC(C)N(C(=O)[C@H]1CC[C@H]2[C@@H]3CCc4cc(C(=O)O)c(Br)cc4[C@H]3CC[C@]12C)C(C)C
Ki app [1]: 260 nM
Ki [2]: 76 nM

Cc1c(C(=O)O)ccc2c1CC[C@@H]1[C@@H]2CC[C@]2(C)[C@@H](C(=O)N(C(C)C)C(C)C)CC[C@@H]12
Ki app [1]: 7000 nM
Ki [2]: 260 nM

CC(C)N(C(=O)[C@H]1CC[C@H]2[C@@H]3CCc4cc(C(=O)O)ccc4[C@H]3CC[C@]12C)C(C)C
Ki app [1]: 356 nM
Ki [2]: 20 nM

CC(C)N(C(=O)[C@H]1CC[C@H]2[C@@H]3CCc4c(ccc(C(=O)O)c4F)[C@H]3CC[C@]12C)C(C)C
Ki app [1]: 500 nM
Ki [2]: 10 nM

Cc1cc2c(cc1C(=O)O)CC[C@@H]1[C@@H]2CC[C@]2(C)[C@@H](C(=O)N(C(C)C)C(C)C)CC[C@@H]12
Ki app [1]: 340 nM
Ki [2]: 60 nM

CC(C)N(C(=O)[C@H]1CC[C@H]2[C@@H]3CCc4c(ccc(C(=O)O)c4Cl)[C@H]3CC[C@]12C)C(C)C
Ki app [1]: 900 nM
Ki [2]: 120 nM

CC(C)(C)NC(=O)C1=CCC2C3CCc4cc(C(=O)O)ccc4C3CC[C@]12C (stereo not given in full)
Ki app [1]: 200 nM
Ki [2]: 60 nM
